Reference: ChEMBL document CHEMBL5512642, “Novel triterpenoid pyrones, phthalimides and phthalates are selectively cytotoxic in CCRF-CEM cancer cells - Synthesis, potency, and mitochondrial mechanism of action” (Eur J Med Chem, 2024)
Active and inactive are the calls of the source. No cut-off for these calls is given here.

Experiments:
K562 = assay: Cytotoxicity against human K562 cells assessed as reduction in cell viability incubated for 72 hrs by MTS assay; assay type: functional, cell-based; settings: K562, 72 h
CCRF-CEM [1] = assay: Induction of apoptosis in human CCRF-CEM cells assessed as viable cells at 5 time IC50 incubated for 24 hrs by Annexin V and propidium iodide staining based flow cytometry analysis (reference value: 98%); assay type: functional
A549 = assay: Cytotoxicity against human A549 cells assessed as reduction in cell viability incubated for 72 hrs by MTS assay; assay type: functional, cell-based; settings: A549, 72 h
CCRF-CEM [2] = assay: Antiproliferative activity against human CCRF-CEM cells assessed as inhibition of RNA synthesis at 5 time of IC50 by BrdU incorporation assay; assay type: functional, cell-based; settings: in the assay text read “BrU incorporation assay” for “BrdU incorporation assay”
Outline: (§1)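 Mitotic fraction scored with the pH3 Ser10 marker and DNA synthesis with BrdU incorporation. For transcription, cells received a short BrU pulse after the 24 h pre-incubation. Read by flow cytometry against untreated cells.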

CCRF-CEM [3] = assay: Induction of apoptosis in human CCRF-CEM cells assessed as early apoptotic cells at 5 time IC50 incubated for 24 hrs by Annexin V and propidium iodide staining based flow cytometry analysis (reference value: 1.4%); assay type: functional
[4] = Stability in human plasma assessed as compound remaining measured 30 mins by RF-MS analysis; assay type: ADME, cell-free; settings: read-out: Stability
Outline: (§2)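 Compounds incubated in human plasma in vitro for up to 2 h. Percent remaining sampled at 15, 30, 60 and 120 min. Run in triplicate.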

[5] = Plasma protein binding in human assessed as fraction bound at 10 uM by rapid equilibrium dialysis based RF-MS analysis; assay type: ADME, cell-free; settings: read-out: PPB (converted)
Outline: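 Human plasma protein binding measured by equilibrium dialysis and reported as percent fraction bound. Run in triplicate.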

CCRF-CEM [6] = assay: Antiproliferative activity against human CCRF-CEM cells assessed as reduction BruD positive cell at 1 time of IC50 by BrdU incorporation assay; assay type: functional, cell-based; outline: as §1
[7] = Cytotoxicity against human K562-Tax cells assessed as reduction in cell viability incubated for 72 hrs by MTS assay; assay type: functional, cell-based
CCRF-CEM [8] = assay: Induction of apoptosis in human CCRF-CEM cells assessed as necrotic cells at 5 time IC50 incubated for 24 hrs by Annexin V and propidium iodide staining based flow cytometry analysis (reference value: 0.; assay type: functional
CCRF-CEM [9] = assay: Antiproliferative activity against human CCRF-CEM cells assessed as reduction BruD positive cell at 5 time of IC50 by BrdU incorporation assay; assay type: functional, cell-based; outline: as §1
CCRF-CEM [10] = assay: Induction of mitochondrial membrane potential loss in human CCRF-CEM cells assessed as cells with depolarized mitochondria (P2 gate) by measuring green fluorescence intensity at 1 time IC50 incubated for 24 hrs by JC-1 staining based flow cytometry (reference value: 2.1%)
CCRF-CEM [11] = assay: Antiproliferative activity against human CCRF-CEM cells assessed as reduction cell population at 1 time of IC50 by BrdU incorporation assay; assay type: functional, cell-based; outline: as §1
HCT-116 = assay: Cytotoxicity against human HCT-116 cells assessed as reduction in cell viability incubated for 72 hrs by MTS assay; assay type: functional, cell-based; settings: HCT-116, 72 h
[12] = Apparent permeability of the compound across apical to basolateral side in human Caco-2 cells assessed as compound recovery; assay type: ADME, cell-based; settings: read-out: Activity
Outline: (§3)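 Caco-2 and MDCK-MDR1 monolayers; transport measured in both directions, apical→basolateral and basolateral→apical. Efflux ratio taken from the two directions; ER > 2 counted as active efflux. Compound recovery reported. Cell-based permeability runs done in duplicate.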

CCRF-CEM [13] = assay: Induction of mitochondrial membrane potential loss in human CCRF-CEM cells assessed as cells with depolarized mitochondria (P2 gate) by measuring green fluorescence intensity at 5 time IC50 incubated for 24 hrs by JC-1 staining based flow cytometry (reference value: 2.1%)
CCRF-CEM [14] = assay: Antimitotic activity against human CCRF-CEM cells assessed as decrease in cell division at 5 times of IC50; assay type: functional, cell-based; outline: as §1
[15] = Stability in human plasma assessed as compound remaining measured 60 mins by RF-MS analysis; assay type: ADME, cell-free; settings: read-out: Stability; outline: as §2
[16] = Apparent permeability of the compound in MDCK-MDR1 cells at 10 uM incubated for 1 hr by RF-MS analysis; assay type: ADME, cell-based, Canis lupus familiaris; settings: dog; outline: as §3
CCRF-CEM [17] = assay: Induction of apoptosis in human CCRF-CEM cells assessed as late apoptotic cells at 5 time IC50 incubated for 24 hrs by Annexin V and propidium iodide staining based flow cytometry analysis (reference value: 0.5%); assay type: functional
[18] = Apparent permeability of the compound across apical to basolateral side in MDCK-MDR1 cells assessed as compound recovery at 10 uM incubated for 1 hr by RF-MS analysis; assay type: ADME, cell-based, Canis lupus familiaris; settings: dog, read-out: Activity; outline: as §3
CCRF-CEM [19] = assay: Induction of apoptosis in human CCRF-CEM cells assessed as viable cells at 1 time IC50 incubated for 24 hrs by Annexin V and propidium iodide staining based flow cytometry analysis (reference value: 98%); assay type: functional
CCRF-CEM [20] = assay: Induction of apoptosis in human CCRF-CEM cells assessed as early apoptotic cells at 1 time IC50 incubated for 24 hrs by Annexin V and propidium iodide staining based flow cytometry analysis (reference value: 1.4%); assay type: functional
CCRF-CEM [21] = assay: Induction of apoptosis in human CCRF-CEM cells assessed as reduction in Bcl-XL expression at 5 time of IC50 incubated for 24 hrs by Western blot analysis; assay type: functional, cell-based
Outline: (§4)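 Lysate 20 µg protein per lane on SDS-PAGE, transferred to nitrocellulose, blocked in 5% BSA/TBS-Tween. Probed overnight at 4 °C with anti-caspase-3, Bcl-2, Bcl-XL, β-actin, then HRP secondary 1 h. ECL chemiluminescence detection.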

CCRF-CEM [22] = assay: Induction of apoptosis in human CCRF-CEM cells assessed as necrotic cells at 1 time IC50 incubated for 24 hrs by Annexin V and propidium iodide staining based flow cytometry analysis (reference value: 0.1%); assay type: functional
[23] = Cytotoxicity against human MRC5 cells assessed as reduction in cell viability incubated for 72 hrs by MTS assay; assay type: toxicity, cell-based
U2OS = assay: Cytotoxicity against human U2OS cells assessed as reduction in cell viability incubated for 72 hrs by MTS assay; assay type: functional, cell-based
CEM-DNR = assay: Cytotoxicity against human CEM-DNR cells assessed as reduction in cell viability incubated for 72 hrs by MTS assay; assay type: functional, cell-based
HCT 116 TP53(-/-) = assay: Cytotoxicity against human HCT116-p53-null cells assessed as reduction in cell viability incubated for 72 hrs by MTS assay; assay type: functional, cell-based
CCRF-CEM [24] = assay: Induction of apoptosis in human CCRF-CEM cells assessed as reduction in caspase-3 expression at 5 time of IC50 incubated for 24 hrs by Western blot analysis; assay type: functional, cell-based; outline: as §4
[25] = Metabolic stability in human liver microsomes assessed as compound remaining at measured at 15 mins in presence of NADPH by RF-MS analysis; assay type: ADME, Microsome; settings: read-out: Stability
Outline: (§5)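 Human liver microsomes with NADPH cofactor to assess phase I oxidation. Compound remaining sampled at 15, 30 and 60 min; intrinsic clearance derived and categorized. Run in triplicate.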

[26] = Cytotoxicity against human BJ cells assessed as reduction in cell viability incubated for 72 hrs by MTS assay; assay type: toxicity, cell-based
CCRF-CEM [27] = assay: Induction of apoptosis in human CCRF-CEM cells assessed as late apoptotic cells at 1 time IC50 incubated for 24 hrs by Annexin V and propidium iodide staining based flow cytometry analysis (reference value: 0.5%); assay type: functional
[28] = Stability in human plasma assessed as compound remaining measured 120 mins by RF-MS analysis; assay type: ADME, cell-free; settings: read-out: Stability; outline: as §2
[29] = Stability in human plasma assessed as compound remaining measured 15 mins by RF-MS analysis; assay type: ADME, cell-free; settings: read-out: Stability; outline: as §2
CCRF-CEM [30] = assay: Induction of apoptosis in human CCRF-CEM cells assessed as reduction in Bcl-2 expression at 5 time of IC50 incubated for 24 hrs by Western blot analysis; assay type: functional, cell-based; outline: as §4
[31] = Metabolic stability in human liver microsomes assessed as compound remaining at measured at 60 mins in presence of NADPH by RF-MS analysis; assay type: ADME, Microsome; settings: read-out: Stability; outline: as §5
CCRF-CEM [32] = assay: Cytotoxicity against human CCRF-CEM cells assessed as reduction in cell viability incubated for 72 hrs by MTS assay; assay type: functional, cell-based
[33] = Apparent permeability of the compound in human Caco-2 cells; assay type: ADME, cell-based; outline: as §3

For `CC(C)[C@@H]1CC[C@]2(C(=O)O)CC[C@]3(C)[C@H](CC[C@@H]4[C@@]5(C)Cc6c(C(F)(F)F)cc(=O)oc6C(C)(C)[C@@H]5CC[C@]43C)[C@@H]12`, the IC50 (K562) was 23 µM, the Activity (CCRF-CEM [1]) was 69.9% and the IC50 (A549) was 11 µM. For the same compound, the Activity (CCRF-CEM [2]) was “Active”, the Activity (CCRF-CEM [3]) was 14.3% and the remaining at 0.5 h [4] was 97.7%. For the same compound, the fraction unbound at 10 µM [5] was 0.056, the Activity (CCRF-CEM [6]) was “inactive” and the IC50 [7] was 17 µM. For the same compound, the Activity (CCRF-CEM [8]) was 0%, the Activity (CCRF-CEM [9]) was “Active” and the Activity (CCRF-CEM [10]) was 4%. For the same compound, the Activity (CCRF-CEM [11]) was “inactive”, the IC50 (HCT-116) was 10 µM and the recovery [12] was 105%. For the same compound, the Activity (CCRF-CEM [13]) was 28.6%, the Activity (CCRF-CEM [14]) was “Active” and the remaining at 1 h [15] was 97.5%. It also gave a Papp at 1 h, 10 µM [16] of 0.27 ×10⁻⁶ cm/s, an Activity (CCRF-CEM [17]) of 15.8% and a recovery at 1 h, 10 µM [18] of 64.8%. The Activity (CCRF-CEM [19]) was 92.4%, the Activity (CCRF-CEM [20]) was 4.8% and the Activity (CCRF-CEM [21]) was “Active”. The Activity (CCRF-CEM [22]) was 0%, the IC50 at 72 h [23] was 27 µM and the IC50 (U2OS) was 19 µM. The IC50 (CEM-DNR) was 4.9 µM, the IC50 (HCT 116 TP53(-/-)) was 18 µM and the Activity (CCRF-CEM [24]) was “Active”. The remaining at 0.25 h [25] was 106%, the IC50 at 72 h [26] was greater than 50 µM and the Activity (CCRF-CEM [27]) was 2.8%. The remaining at 2 h [28] was 94.2%, the remaining at 0.25 h [29] was 98.4% and the Activity (CCRF-CEM [30]) was “Active”. The remaining at 1 h [31] was 82%, the IC50 (CCRF-CEM [32]) was 3.5 µM and the Papp [33] was 0.15 ×10⁻⁶ cm/s.
